According to ChEMBL document CHEMBL1134643 (J Med Chem, 2001):
The source made the active and inactive calls. The calls are words filed in the database; no cut-off is given here.

Assays:
Nociceptin receptor [1] = target: Nociceptin receptor (Mus musculus, UniProt P35377); assay: Inhibition of [3H]NC-NH2 binding to mouse forebrain membranes; set-up: species or system Membrane
Nociceptin receptor [2] = target: Nociceptin receptor (Homo sapiens, UniProt P41146); assay: Inhibition of forskolin stimulated cAMP accumulation in CHO cells stably expressing the human OP4 receptor; format: functional, cell-based
[3] = target: Nociceptin receptor (Mus musculus) (UniProt P35377); assay: Maximum receptor binding in the electrically stimulated mouse vas deferens; format: functional, tissue-based
In short: (§1)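 Vas deferens from male Swiss mice (25-30 g) is held in Mg2+-free Krebs at 33 °C, gassed with 95% O2/5% CO2 at pH 7.4. Tissue is stimulated at 0.05 Hz with 1 ms supramaximal pulses under 0.3 g resting tension, and twitches are recorded isotonically.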

Mus musculus [4] = species on record: Mus musculus; assay: Antagonist activity of compound in the electrically stimulated mouse vas deferens; format: functional
In short: (§2)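 Peptides without agonist effect in the mouse vas deferens (Mg2+-free Krebs, 33 °C, 0.05 Hz, 1 ms pulses) are tested up to 10 μM. Each is added 15 min before a cumulative concentration-response curve to NC(1-13)-NH2. pKB is calculated with the Gaddum-Schild equation, taking slope as unity, from the concentration-ratio of equieffective agonist concentrations.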

Mus musculus [5] = species on record: Mus musculus; assay: receptor binding constant using mouse forebrain membranes and [3H]NC-NH2 as radioligand; format: functional, Membrane
In short: (§3)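 Forebrains from male Swiss mice are homogenised in 50 mM Tris-HCl, 2 mM EDTA, 100 μM PMSF, pH 7.4. Membranes are preincubated 30 min at 37 °C and stored at -80 °C. Displacement uses 0.5 nM [3H]NC-NH2, 200 μg protein, and graded ligand concentrations up to 10 μM, for 120 min at 25 °C.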

Mus musculus [6] = species on record: Mus musculus; assay: Maximum receptor binding assay determined by using mouse forebrain membrane and [3H]NC-NH2; format: functional; in short: as §3
Mus musculus [7] = species on record: Mus musculus; assay: Maximum receptor binding using mouse forebrain membranes and [3H]NC-NH2; format: functional; details: Membrane; in short: as §3
Mus musculus [8] = species on record: Mus musculus; assay: Maximum receptor binding assay determined by using mouse forebrain membrane and [3H]NC-NH2 at 10 uM; format: functional
Mus musculus [9] = species on record: Mus musculus; assay: Antagonist activity of compound in the electrically stimulated mouse vas deferens; Inactive; format: functional; in short: as §2
Mus musculus [10] = species on record: Mus musculus; assay: Agonist activity of compound in the electrically stimulated mouse vas deferens; Inactive; format: functional; in short: as §1
Mus musculus [11] = species on record: Mus musculus; assay: Maximum receptor binding assay determined by using mouse forebrain membrane and [3H]NC-NH2; Inactive; format: functional; in short: as §3

Chain of Nociceptin receptor (Mus musculus) (P35377 whole entry): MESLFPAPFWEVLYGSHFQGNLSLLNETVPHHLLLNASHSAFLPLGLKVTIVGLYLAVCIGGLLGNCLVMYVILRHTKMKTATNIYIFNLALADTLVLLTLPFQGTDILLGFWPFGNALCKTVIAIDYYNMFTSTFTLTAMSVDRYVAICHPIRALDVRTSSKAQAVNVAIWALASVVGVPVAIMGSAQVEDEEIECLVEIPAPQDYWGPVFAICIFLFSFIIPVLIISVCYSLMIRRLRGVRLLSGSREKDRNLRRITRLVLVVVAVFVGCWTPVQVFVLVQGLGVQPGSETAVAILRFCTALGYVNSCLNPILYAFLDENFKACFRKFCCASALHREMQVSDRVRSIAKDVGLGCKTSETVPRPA
Chain of Nociceptin receptor (Mus musculus, UniProt P35377) (P35377 whole entry): as above
Chain of Nociceptin receptor (Homo sapiens, UniProt P41146) (P41146 whole entry): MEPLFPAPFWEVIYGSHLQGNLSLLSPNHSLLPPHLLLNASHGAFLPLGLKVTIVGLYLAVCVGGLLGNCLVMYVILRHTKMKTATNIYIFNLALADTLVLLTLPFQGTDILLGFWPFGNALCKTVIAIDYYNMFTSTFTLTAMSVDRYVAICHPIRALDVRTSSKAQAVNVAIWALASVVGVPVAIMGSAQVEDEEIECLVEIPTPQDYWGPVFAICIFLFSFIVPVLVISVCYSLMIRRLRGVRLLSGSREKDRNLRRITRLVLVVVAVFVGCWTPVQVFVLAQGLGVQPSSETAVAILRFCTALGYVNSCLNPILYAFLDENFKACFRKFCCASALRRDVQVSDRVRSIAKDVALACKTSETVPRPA

Structure (SMILES)	Ki (Nociceptin receptor [1]) [nM]	Emax [3] [%]	also measured
COc1ccc(C[C@H](NC(=O)CNC(=O)CNC(=O)[C@@H](N)Cc2ccccc2)C(=O)N[C@H](C(=O)NCC(=O)N[C@@H](C)C(=O)N[C@@H](CCCN=C(N)N)C(=O)N[C@@H](CCCCN)C(=O)N[C@@H](CO)C(=O)N[C@@H](C)C(=O)N[C@@H](CCCN=C(N)N)C(=O)N[C@@H](CCCCN)C(N)=O)[C@@H](C)O)cc1	89.1	-80	EC50 (Nociceptin receptor [2]): 63.1 nM
C[C@H](NC(=O)CNC(=O)[C@@H](NC(=O)[C@H](Cc1ccc(F)cc1)NC(=O)CNC(=O)CNC(=O)[C@@H](N)Cc1ccccc1)[C@@H](C)O)C(=O)N[C@@H](CCCN=C(N)N)C(=O)N[C@@H](CCCCN)C(=O)N[C@@H](CO)C(=O)N[C@@H](C)C(=O)N[C@@H](CCCN=C(N)N)C(=O)N[C@@H](CCCCN)C(N)=O	0.398	-85	–
C[C@H](NC(=O)CNC(=O)[C@@H](NC(=O)[C@H](Cc1ccc(O)cc1)NC(=O)CNC(=O)CNC(=O)[C@@H](N)Cc1ccccc1)[C@@H](C)O)C(=O)N[C@@H](CCCN=C(N)N)C(=O)N[C@@H](CCCCN)C(=O)N[C@@H](CO)C(=O)N[C@@H](C)C(=O)N[C@@H](CCCN=C(N)N)C(=O)N[C@@H](CCCCN)C(N)=O	501	–	pKb (Mus musculus [4]): 5.47; EC50 (Nociceptin receptor [2]): 135 nM
C[C@H](NC(=O)CNC(=O)[C@@H](NC(=O)[C@H](Cc1ccc(Br)cc1)NC(=O)CNC(=O)CNC(=O)[C@@H](N)Cc1ccccc1)[C@@H](C)O)C(=O)N[C@@H](CCCN=C(N)N)C(=O)N[C@@H](CCCCN)C(=O)N[C@@H](CO)C(=O)N[C@@H](C)C(=O)N[C@@H](CCCN=C(N)N)C(=O)N[C@@H](CCCCN)C(N)=O	1.82	-85	–
Cc1ccc(C[C@H](NC(=O)CNC(=O)CNC(=O)[C@@H](N)Cc2ccccc2)C(=O)N[C@H](C(=O)NCC(=O)N[C@@H](C)C(=O)N[C@@H](CCCN=C(N)N)C(=O)N[C@@H](CCCCN)C(=O)N[C@@H](CO)C(=O)N[C@@H](C)C(=O)N[C@@H](CCCN=C(N)N)C(=O)N[C@@H](CCCCN)C(N)=O)[C@@H](C)O)cc1	–	-73	Log Ki (Mus musculus [5]): -7.84
C[C@H](NC(=O)CNC(=O)[C@@H](NC(=O)[C@H](Cc1ccccc1)NC(=O)CNC(=O)CNC(=O)[C@@H](N)Cc1ccccc1)[C@@H](C)O)C(=O)N[C@@H](CCCNC(=N)N)C(=O)N[C@@H](CCCCN)C(=O)N[C@@H](CO)C(=O)N[C@@H](C)C(=O)N[C@@H](CCCNC(=N)N)C(=O)N[C@@H](CCCCN)C(N)=O	–	–	Emax (Mus musculus [6]): -82%
C[C@H](NC(=O)CNC(=O)[C@@H](NC(=O)[C@H](Cc1ccc(Cl)cc1)NC(=O)CNC(=O)CNC(=O)[C@@H](N)Cc1ccccc1)[C@@H](C)O)C(=O)N[C@@H](CCCN=C(N)N)C(=O)N[C@@H](CCCCN)C(=O)N[C@@H](CO)C(=O)N[C@@H](C)C(=O)N[C@@H](CCCN=C(N)N)C(=O)N[C@@H](CCCCN)C(N)=O	0.794	-82	–
C[C@H](NC(=O)CNC(=O)[C@@H](NC(=O)[C@H](Cc1ccc(C#N)cc1)NC(=O)CNC(=O)CNC(=O)[C@@H](N)Cc1ccccc1)[C@@H](C)O)C(=O)N[C@@H](CCCN=C(N)N)C(=O)N[C@@H](CCCCN)C(=O)N[C@@H](CO)C(=O)N[C@@H](C)C(=O)N[C@@H](CCCN=C(N)N)C(=O)N[C@@H](CCCCN)C(N)=O	0.603	-84	–
C[C@H](NC(=O)CNC(=O)[C@@H](NC(=O)[C@H](Cc1ccc(N)cc1)NC(=O)CNC(=O)CNC(=O)[C@@H](N)Cc1ccccc1)[C@@H](C)O)C(=O)N[C@@H](CCCN=C(N)N)C(=O)N[C@@H](CCCCN)C(=O)N[C@@H](CO)C(=O)N[C@@H](C)C(=O)N[C@@H](CCCN=C(N)N)C(=O)N[C@@H](CCCCN)C(N)=O	1780	-23	–
C[C@H](NC(=O)CNC(=O)[C@@H](NC(=O)[C@H](Cc1ccccc1)N(C)C(=O)CNC(=O)CNC(=O)[C@@H](N)Cc1ccccc1)[C@@H](C)O)C(=O)N[C@@H](CCCN=C(N)N)C(=O)N[C@@H](CCCCN)C(=O)N[C@@H](CO)C(=O)N[C@@H](C)C(=O)N[C@@H](CCCN=C(N)N)C(=O)N[C@@H](CCCCN)C(N)=O	–	–	Emax (Mus musculus [6]): -84%
C[C@H](NC(=O)CNC(=O)[C@@H](NC(=O)[C@H](Cc1ccc(I)cc1)NC(=O)CNC(=O)CNC(=O)[C@@H](N)Cc1ccccc1)[C@@H](C)O)C(=O)N[C@@H](CCCN=C(N)N)C(=O)N[C@@H](CCCCN)C(=O)N[C@@H](CO)C(=O)N[C@@H](C)C(=O)N[C@@H](CCCN=C(N)N)C(=O)N[C@@H](CCCCN)C(N)=O	17.4	-76	–
C[C@H](NC(=O)CNC(=O)[C@@H](NC(=O)[C@H](Cc1cccc2ccccc12)NC(=O)CNC(=O)CNC(=O)[C@@H](N)Cc1ccccc1)[C@@H](C)O)C(=O)N[C@@H](CCCN=C(N)N)C(=O)N[C@@H](CCCCN)C(=O)N[C@@H](CO)C(=O)N[C@@H](C)C(=O)N[C@@H](CCCN=C(N)N)C(=O)N[C@@H](CCCCN)C(N)=O	–	–	Emax (Mus musculus [7]): -80%
C[C@H](NC(=O)CNC(=O)[C@@H](NC(=O)[C@H](Cc1cccc(F)c1)NC(=O)CNC(=O)CNC(=O)[C@@H](N)Cc1ccccc1)[C@@H](C)O)C(=O)N[C@@H](CCCN=C(N)N)C(=O)N[C@@H](CCCCN)C(=O)N[C@@H](CO)C(=O)N[C@@H](C)C(=O)N[C@@H](CCCN=C(N)N)C(=O)N[C@@H](CCCCN)C(N)=O	0.891	-90	–
C[C@H](NC(=O)CNC(=O)[C@@H](NC(=O)[C@@H](NC(=O)CNC(=O)CNC(=O)[C@@H](N)Cc1ccccc1)[C@@H](C)c1ccccc1)[C@@H](C)O)C(=O)N[C@@H](CCCN=C(N)N)C(=O)N[C@@H](CCCCN)C(=O)N[C@@H](CO)C(=O)N[C@@H](C)C(=O)N[C@@H](CCCN=C(N)N)C(=O)N[C@@H](CCCCN)C(N)=O	–	–	Emax (Mus musculus [6]): -86%
C[C@H](NC(=O)CNC(=O)[C@@H](NC(=O)[C@H](Cc1ccccc1F)NC(=O)CNC(=O)CNC(=O)[C@@H](N)Cc1ccccc1)[C@@H](C)O)C(=O)N[C@@H](CCCN=C(N)N)C(=O)N[C@@H](CCCCN)C(=O)N[C@@H](CO)C(=O)N[C@@H](C)C(=O)N[C@@H](CCCN=C(N)N)C(=O)N[C@@H](CCCCN)C(N)=O	3.63	-94	–
C[C@H](NC(=O)CNC(=O)[C@@H](NC(=O)CN(Cc1ccccc1)C(=O)CNC(=O)CNC(=O)[C@@H](N)Cc1ccccc1)[C@@H](C)O)C(=O)N[C@@H](CCCN=C(N)N)C(=O)N[C@@H](CCCCN)C(=O)N[C@@H](CO)C(=O)N[C@@H](C)C(=O)N[C@@H](CCCN=C(N)N)C(=O)N[C@@H](CCCCN)C(N)=O	–	–	Emax (Mus musculus [8]): -16%
C[C@H](NC(=O)CNC(=O)[C@@H](NC(=O)[C@H](CC1CCCCC1)NC(=O)CNC(=O)CNC(=O)[C@@H](N)Cc1ccccc1)[C@@H](C)O)C(=O)N[C@@H](CCCN=C(N)N)C(=O)N[C@@H](CCCCN)C(=O)N[C@@H](CO)C(=O)N[C@@H](C)C(=O)N[C@@H](CCCN=C(N)N)C(=O)N[C@@H](CCCCN)C(N)=O	–	–	Emax (Mus musculus [8]): -34%
CC(C)C[C@H](NC(=O)[C@H](CCCCN)NC(=O)[C@H](CCCN=C(N)N)NC(=O)[C@H](C)NC(=O)[C@H](CO)NC(=O)[C@H](CCCCN)NC(=O)[C@H](CCCN=C(N)N)NC(=O)[C@H](C)NC(=O)CNC(=O)[C@@H](NC(=O)[C@H](Cc1ccccc1)NC(=O)CNC(=O)CNC(=O)[C@@H](N)Cc1ccccc1)[C@@H](C)O)C(=O)N[C@@H](C)C(=O)N[C@@H](CC(N)=O)C(=O)N[C@@H](CCC(N)=O)C(=O)O	1.91	–	–
C[C@H](NC(=O)CNC(=O)[C@@H](NC(=O)[C@H](Cc1ccc([N+](=O)[O-])cc1)NC(=O)CNC(=O)CNC(=O)[C@@H](N)Cc1ccccc1)[C@@H](C)O)C(=O)N[C@@H](CCCN=C(N)N)C(=O)N[C@@H](CCCCN)C(=O)N[C@@H](CO)C(=O)N[C@@H](C)C(=O)N[C@@H](CCCN=C(N)N)C(=O)N[C@@H](CCCCN)C(N)=O	0.302	-86	–
C[C@H](NC(=O)CNC(=O)[C@@H](NC(=O)[C@H](Cc1ccc(C(F)(F)F)cc1)NC(=O)CNC(=O)CNC(=O)[C@@H](N)Cc1ccccc1)[C@@H](C)O)C(=O)N[C@@H](CCCN=C(N)N)C(=O)N[C@@H](CCCCN)C(=O)N[C@@H](CO)C(=O)N[C@@H](C)C(=O)N[C@@H](CCCN=C(N)N)C(=O)N[C@@H](CCCCN)C(N)=O	1	-75	–
C[C@H](NC(=O)CNC(=O)[C@@H](NC(=O)[C@H](Cc1ccc(-c2ccccc2)cc1)NC(=O)CNC(=O)CNC(=O)[C@@H](N)Cc1ccccc1)[C@@H](C)O)C(=O)N[C@@H](CCCN=C(N)N)C(=O)N[C@@H](CCCCN)C(=O)N[C@@H](CO)C(=O)N[C@@H](C)C(=O)N[C@@H](CCCN=C(N)N)C(=O)N[C@@H](CCCCN)C(N)=O	–	–	pKb (Mus musculus [9]): inactive; Log EC50 (Mus musculus [10]): inactive; Emax (Mus musculus [11]): inactive
C[C@H](NC(=O)CNC(=O)[C@@H](NC(=O)[C@H](Cc1ccc2ccccc2c1)NC(=O)CNC(=O)CNC(=O)[C@@H](N)Cc1ccccc1)[C@@H](C)O)C(=O)N[C@@H](CCCN=C(N)N)C(=O)N[C@@H](CCCCN)C(=O)N[C@@H](CO)C(=O)N[C@@H](C)C(=O)N[C@@H](CCCN=C(N)N)C(=O)N[C@@H](CCCCN)C(N)=O	–	–	Emax (Mus musculus [6]): -75%
